ChEMBL document CHEMBL1142706, “Synthesis and evaluation of (pyridylmethylene)tetrahydronaphthalenes/-indanes and structurally modified derivatives: potent and selective inhibitors of aldosterone synthase” (J Med Chem, 2005)

How the values were obtained:
[1] = target: T1, Cytochrome P450 11B2, mitochondrial (Homo sapiens, UniProt P19099); assay: In vitro inhibition of human CYP11B2 expressed in Schizosaccharomyces pombe incubated with 100 nM of substrate deoxy-corticosterone in presence of 500 nM of compound
T1 sequence (P19099 whole entry): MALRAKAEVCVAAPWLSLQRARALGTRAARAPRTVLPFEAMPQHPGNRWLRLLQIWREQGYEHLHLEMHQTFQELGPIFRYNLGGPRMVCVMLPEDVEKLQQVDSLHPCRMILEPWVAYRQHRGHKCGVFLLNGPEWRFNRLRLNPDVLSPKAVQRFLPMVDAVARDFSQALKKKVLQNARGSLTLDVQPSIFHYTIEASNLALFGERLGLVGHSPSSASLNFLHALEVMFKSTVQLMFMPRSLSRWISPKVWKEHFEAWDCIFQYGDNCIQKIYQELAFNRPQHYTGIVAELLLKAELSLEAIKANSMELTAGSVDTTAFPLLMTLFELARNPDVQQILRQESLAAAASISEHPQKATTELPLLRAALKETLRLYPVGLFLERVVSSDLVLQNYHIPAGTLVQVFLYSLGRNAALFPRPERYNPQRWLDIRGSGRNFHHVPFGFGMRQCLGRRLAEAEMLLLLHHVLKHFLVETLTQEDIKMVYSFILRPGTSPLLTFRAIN

[2] = target: T1, Cytochrome P450 11B2, mitochondrial; assay: In vitro inhibitory concentration against human CYP11B2 expressed in V79MZh hamster fibroblasts incubated with 100 nM of substrate deoxy-corticosterone in presence of the compound
Outline: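 Intact V79 MZh hamster fibroblasts expressing human CYP11B1 or CYP11B2, incubated with [4-14C]-11-deoxycorticosterone (100 nM) and inhibitor at no fewer than three concentrations to give IC50. Stopped with ethyl acetate, shaken, centrifuged (10 000g, 2 min); steroids in organic phase analysed by HPTLC/phosphoimager. Mean of four determinations, standard deviation less than 5%.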

[3] = target: T2, Aromatase (Homo sapiens, UniProt P11511); assay: In vitro inhibitory concentration against human placental CYP19 incubated with 500 nM of substrate androstenedione in presence of the compound
T2 sequence (P11511 whole entry): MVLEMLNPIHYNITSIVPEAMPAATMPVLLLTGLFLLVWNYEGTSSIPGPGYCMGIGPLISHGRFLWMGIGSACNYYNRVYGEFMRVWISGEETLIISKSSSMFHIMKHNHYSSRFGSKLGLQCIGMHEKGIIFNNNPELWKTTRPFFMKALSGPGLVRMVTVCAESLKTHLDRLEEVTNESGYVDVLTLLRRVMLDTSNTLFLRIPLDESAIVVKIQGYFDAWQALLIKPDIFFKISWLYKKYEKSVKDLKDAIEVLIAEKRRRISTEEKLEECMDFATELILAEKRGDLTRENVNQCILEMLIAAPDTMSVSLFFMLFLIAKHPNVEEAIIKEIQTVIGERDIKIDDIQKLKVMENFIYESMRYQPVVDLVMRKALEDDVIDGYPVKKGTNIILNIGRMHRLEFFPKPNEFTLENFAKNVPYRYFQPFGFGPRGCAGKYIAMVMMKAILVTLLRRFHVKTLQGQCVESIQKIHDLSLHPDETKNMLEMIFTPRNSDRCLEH

[4] = target: T3, CYP17 (Homo sapiens, UniProt P05093); assay: In vitro inhibition of human CYP17 expressed in Escherichia coli incubated with 2.5 uM of substrate progesterone in presence of 2.5 uM of compound; settings: probe progesterone
T3 sequence (P05093 whole entry): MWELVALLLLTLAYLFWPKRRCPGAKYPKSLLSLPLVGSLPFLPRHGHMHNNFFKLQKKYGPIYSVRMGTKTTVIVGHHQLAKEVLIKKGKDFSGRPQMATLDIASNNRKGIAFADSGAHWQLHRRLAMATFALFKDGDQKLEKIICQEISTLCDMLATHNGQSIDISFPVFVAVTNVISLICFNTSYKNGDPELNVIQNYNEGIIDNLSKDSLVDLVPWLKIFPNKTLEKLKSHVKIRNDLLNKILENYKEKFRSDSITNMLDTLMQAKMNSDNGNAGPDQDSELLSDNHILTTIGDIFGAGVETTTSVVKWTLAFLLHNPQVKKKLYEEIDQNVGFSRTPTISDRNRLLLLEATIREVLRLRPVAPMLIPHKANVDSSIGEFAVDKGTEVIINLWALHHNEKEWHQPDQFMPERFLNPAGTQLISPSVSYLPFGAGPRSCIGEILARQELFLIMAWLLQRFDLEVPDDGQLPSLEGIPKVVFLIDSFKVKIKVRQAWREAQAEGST

[5] = species on record: Homo sapiens; assay: In vitro IC50 ratio against human CYP11B1 to that of human CYP11B2
Outline: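 IC50 ratio from V79 MZh hamster fibroblasts expressing human CYP11B1 or CYP11B2, each incubated with [4-14C]-11-deoxycorticosterone (100 nM) and inhibitor at no fewer than three concentrations; steroids extracted into ethyl acetate and quantified by HPTLC with phosphoimaging.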

[6] = target: T4, Cytochrome P450 11B1, mitochondrial (Homo sapiens, UniProt P15538); assay: In vitro inhibitory concentration against human CYP11B1 expressed in V79 MZh hamster fibroblasts incubated with 100 nM of substrate deoxy-corticosterone in presence of the compound
T4 sequence (P15538 whole entry): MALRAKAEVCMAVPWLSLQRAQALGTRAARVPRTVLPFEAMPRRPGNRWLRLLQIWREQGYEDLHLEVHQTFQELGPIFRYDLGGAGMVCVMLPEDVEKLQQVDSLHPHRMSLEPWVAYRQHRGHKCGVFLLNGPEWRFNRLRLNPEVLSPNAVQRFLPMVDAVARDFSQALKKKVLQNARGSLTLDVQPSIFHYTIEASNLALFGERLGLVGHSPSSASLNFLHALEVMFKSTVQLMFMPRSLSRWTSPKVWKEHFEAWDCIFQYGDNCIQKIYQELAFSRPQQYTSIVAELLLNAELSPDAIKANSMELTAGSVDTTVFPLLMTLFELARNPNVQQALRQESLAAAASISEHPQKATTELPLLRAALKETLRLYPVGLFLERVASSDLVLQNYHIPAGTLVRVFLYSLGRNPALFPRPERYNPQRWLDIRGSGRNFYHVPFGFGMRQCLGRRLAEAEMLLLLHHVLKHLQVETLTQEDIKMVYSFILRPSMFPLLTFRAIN

Row | inhibition at 0.5 µM [1] [%] | IC50 [2] [nM] | IC50 [3] [nM] | inhibition at 2.5 µM [4] [%] | Selectivity ratio [5] | Structure (SMILES) | IC50 [6] [nM]
1 | 11 | 59 | – | – | – | COc1ccc2c(c1)CC/C2=C\c1ccncc1 | –
2 | 27 | – | 3930 | 3 | – | Cc1ccc2c(c1)/C(=C/c1cccnc1)CC2 | –
3 | 40 | – | 180 | 53 | – | Fc1cccc2c1CC/C2=C/c1cccnc1 | –
4 | – | – | – | 24 | 1.9 | Brc1ccc2c(c1)CC/C2=C/c1cccnc1 | –
5 | 5 | 9 | 3630 | – | – | C(=C(c1ccccc1)c1ccccc1)c1cccnc1 | –
6 | 0 | 14 | > 36000 | – | – | Fc1ccc2c(c1)CC/C2=C\c1cccc2ncccc12 | –
7 | 47 | – | 3680 | – | – | CC1C/C(=C\c2cccnc2)c2ccccc21 (configuration not stated) | –
8 | 36 | 56 | 1010 | – | – | COc1ccc2c(c1)CCC/C2=C/c1ccncc1 | –
9 | 43 | – | 4600 | 2 | – | Cc1ccc2c(c1)/C(=C\c1cccnc1)CC2 | –
10 | 6 | 5 | 2740 | – | – | C(=C1c2ccccc2-c2ccccc21)c1ccncc1 | –
11 | 46 | 8 | 1710 | – | – | Cc1ccc2c(c1)/C(=C\c1ccncc1)CC2 | –
12 | – | 9 | – | 14 | 33.8 | Clc1cccc2c1CC/C2=C\c1cccnc1 | –
13 | 29 | 11 | 90 | – | – | COc1cc2c(cc1OC)/C(=C/c1ccncc1)CCC2 | –
14 | – | – | – | 16 | 52.4 | Brc1ccc2c(c1)CC/C2=C\c1cccnc1 | –
15 | 31 | 22 | 800 | – | – | COc1ccc2c(c1)CCC/C2=C\c1ccncc1 | –
16 | – | 31 | – | 32 | 21.1 | Clc1cccc2c1CC/C2=C/c1cccnc1 | –
17 | – | – | – | 5 | 35.4 | COc1cccc2c1/C(=C/c1cccnc1)CC2 | –
18 | – | 11 | – | 16 | 11.4 | Fc1ccc2c(c1)CC/C2=C/c1cccnc1 | –
19 | – | 22 | – | 9 | 32.5 | C(=C1/CCCc2ccccc21)/c1cccnc1 | –
20 | 17 | 5 | 4830 | – | – | COc1ccc2c(c1)CC/C2=C/c1cncs1 | –
21 | – | – | – | 36 | 42.6 | COc1ccc2c(c1)CC/C2=C\c1cccnc1 | –
22 | 0 | 31 | > 36000 | – | – | Fc1ccc2c(c1)CC/C2=C/c1cccc2ncccc12 | –
23 | 18 | 17 | 4330 | – | – | COc1ccc2c(c1)CC/C2=C\c1cncs1 | –
24 | 0 | 3 | 4060 | – | – | C(=C1/CC(c2ccccc2)c2ccccc21)/c1cccnc1 (configuration not stated) | –
25 | 0 | 14 | > 36000 | – | – | Fc1ccc2c(c1)CC/C2=C/c1ccnc2ccccc12 | –

Row | inhibition at 0.5 µM [1] [%] | IC50 [2] [nM] | IC50 [3] [nM] | inhibition at 2.5 µM [4] [%] | Selectivity ratio [5] | Structure (SMILES) | IC50 [6] [nM]
26 | 0 | 20 | > 36000 | – | – | Fc1ccc2c(c1)CC/C2=C\c1ccnc2ccccc12 | –
27 | – | 8 | – | – | – | C(=C1/CCc2ccccc21)/c1ccncc1 | –
28 | – | – | – | 40 | 7.1 | Cc1cccc2c1CC/C2=C\c1cccnc1 | –
29 | 32 | 22 | 100 | – | – | C(=C(c1ccccc1)c1ccccc1)c1ccncc1 | –
30 | – | – | – | 42 | 36.9 | Fc1cccc2c1CC/C2=C\c1cccnc1 | –
31 | 24 | 26 | – | – | – | COc1ccc2c(c1)/C(=C\c1ccncc1)CC2 | –
32 | 29 | – | 6360 | 5 | – | COc1ccc2c(c1)/C(=C/c1cccnc1)CC2 | –
33 | 12 | – | 12600 | 16 | – | Cc1cccc2c1CC/C2=C/c1cccnc1 | –
34 | 5 | – | 980 | 6 | – | COc1cc2c(cc1OC)/C(=C/c1cccnc1)CCC2 | –
35 | – | – | – | 24 | 10.1 | C(=C1\CCCc2ccccc21)/c1cccnc1 | –
36 | – | – | – | 6 | 10.9 | CCOc1ccc2c(c1)CC/C2=C/c1cccnc1 | –
37 | – | – | – | 26 | 56.6 | Clc1ccc2c(c1)CC/C2=C\c1cccnc1 | –
38 | – | – | – | 5 | – | N#Cc1ccc(C2CCCc3cncn32)cc1 (configuration not stated) [FADROZOLE] | –
39 | – | – | – | 28 | 3.7 | Clc1ccc2c(c1)CC/C2=C/c1cccnc1 | –
40 | – | 26 | – | 49 | 30.4 | COc1ccc2c(c1)CC/C2=C/c1cccnc1 | –
41 | 0 | – | > 36000 | 1 | – | C(=C1/CCc2cc(OCc3ccccc3)ccc21)/c1cccnc1 | –
42 | 26 | 3 | – | – | – | COc1ccc2c(c1)/C(=C/c1ccncc1)CC2 | –
43 | – | – | – | 13 | 30 | CCOc1ccc2c(c1)CC/C2=C\c1cccnc1 | –
44 | 13 | 55 | – | – | – | COc1ccc2c(c1)CC/C2=C/c1ccncc1 | –
45 | 14 | – | 790 | – | – | Fc1ccc2c(c1)CC/C2=C/c1cncnc1 | –
46 | – | – | – | 20 | 15.8 | COc1ccc2c(c1)CCC/C2=C\c1cccnc1 | –
47 | – | – | – | 17 | 0.2 | COc1ccc2c(c1)CCC/C2=C/c1cccnc1 | –
48 | – | 7 | – | 17 | 44.4 | Fc1ccc2c(c1)CC/C2=C\c1cccnc1 | –
49 | 0 | 6 | 4810 | – | – | C(=C1c2ccccc2-c2ccccc21)c1cccnc1 | –
50 | 41 | 4 | 1280 | – | – | Cc1ccc2c(c1)/C(=C/c1ccncc1)CC2 | –

Row | Structure (SMILES) | inhibition at 0.5 µM [1] [%] | IC50 [2] [nM] | IC50 [3] [nM] | inhibition at 2.5 µM [4] [%] | Selectivity ratio [5] | IC50 [6] [nM]
51 | Clc1ccc2c(c1)CC/C2=C\c1ccncc1 | – | 1520 | – | – | – | 1520
52 | Clc1ccc2c(c1)CC/C2=C/c1ccncc1 | 37 | 301 | 1990 | – | – | –
